Test results taken from publication PMC5299035 (Drug development research, 2016).

Experiments:
Format in all cases: cell-based
FPR2 = biological target: T1, FPR2 (Homo sapiens, UniProt P25090); assay: Ca2+ mobilization assay in FPR2-HL60 cells; conditions: for Emax: read-out: Ca2+ flux FPR2-HL60 efficacy
T1 sequence (P25090 1-351): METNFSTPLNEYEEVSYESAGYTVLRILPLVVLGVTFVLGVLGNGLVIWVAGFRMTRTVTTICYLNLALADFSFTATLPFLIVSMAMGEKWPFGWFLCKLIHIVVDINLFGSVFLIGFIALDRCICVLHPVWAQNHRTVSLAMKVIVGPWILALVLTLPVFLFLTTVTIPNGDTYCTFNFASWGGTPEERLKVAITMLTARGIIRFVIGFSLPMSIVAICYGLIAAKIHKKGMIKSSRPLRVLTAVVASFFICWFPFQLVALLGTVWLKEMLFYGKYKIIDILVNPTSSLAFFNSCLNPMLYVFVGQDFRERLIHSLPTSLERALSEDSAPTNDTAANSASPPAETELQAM
How it was run: (§1)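 FPR2- or FPR3-transfected HL60 cells were grown in RPMI 1640 with 10% heat-inactivated FCS and G418 1 mg/mL. Cells were loaded with Fluo-4 AM (1.25 μg/mL final) for 30 min at 37 °C in the dark, washed, and seeded at 2 × 10^5 cells/well in HBSS+. Fluorescence (ex 485/em 538 nm) was read every 5 s for 240 s at room temperature. Peak rise over baseline was normalised to the reference agonist. EC50 came from 5-6-point nonlinear regression over three independent experiments.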

human neutrophils = assay: Ca2+ mobilization assay in human neutrophils; conditions: Homo sapiens, Neutrophil, read-out: Ca2+ flux human neutrophils EC50
How it was run: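 Neutrophils from healthy donors were purified by dextran sedimentation, Histopaque 1077 gradient and hypotonic red-cell lysis (>95% pure, >98% viable). After Fluo-4 AM loading (1.25 μg/mL final, 30 min, 37 °C, dark), cells were seeded at 2 × 10^5/well in HBSS with Ca2+/Mg2+. Fluorescence (485/538 nm) was tracked every 5 s for 240 s at room temperature. Maximum change over baseline was normalised, and EC50 came from a 5-6-point nonlinear fit.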

FPR1 = biological target: T2, FPR1 (Homo sapiens, UniProt P21462); assay: Ca2+ mobilization assay in FPR1-HL60 cells; conditions: for Emax: read-out: Ca2+ flux FPR1-HL60 efficacy
T2 sequence (P21462 1-350): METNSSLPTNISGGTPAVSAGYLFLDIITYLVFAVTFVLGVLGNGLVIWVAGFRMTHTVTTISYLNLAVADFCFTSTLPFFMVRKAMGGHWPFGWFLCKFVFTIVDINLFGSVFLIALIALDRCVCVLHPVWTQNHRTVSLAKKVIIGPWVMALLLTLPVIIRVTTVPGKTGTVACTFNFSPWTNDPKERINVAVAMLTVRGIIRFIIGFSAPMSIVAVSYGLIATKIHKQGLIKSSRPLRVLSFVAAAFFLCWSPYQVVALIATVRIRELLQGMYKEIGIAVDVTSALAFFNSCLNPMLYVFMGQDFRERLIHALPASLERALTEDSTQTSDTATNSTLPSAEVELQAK
How it was run: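 FPR1-transfected HL60 cells were grown in RPMI 1640 with 10% heat-inactivated FCS, 10 mM HEPES and G418 (1 mg/mL). Cells were loaded with Fluo-4 AM (1.25 μg/mL final) for 30 min at 37 °C in the dark, then washed and seeded in HBSS+ at 2 × 10^5 cells/well. Fluorescence (485/538 nm) was read every 5 s for 240 s at room temperature after compound addition. Peak rise over baseline was set against 5 nM fMLF (100%). EC50 came from nonlinear regression of 5-6-point curves, mean of three independent experiments. No activity meant no response within 2 min (limits: efficacy >20%, EC50 <50 μM).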

FPR3 = biological target: T3, FPR3 (Homo sapiens, UniProt P25089); assay: Ca2+ mobilization assay in FPR3-HL60 cells; conditions: for Emax: read-out: Ca2+ flux FPR3-HL60 efficacy
T3 sequence (P25089 1-353): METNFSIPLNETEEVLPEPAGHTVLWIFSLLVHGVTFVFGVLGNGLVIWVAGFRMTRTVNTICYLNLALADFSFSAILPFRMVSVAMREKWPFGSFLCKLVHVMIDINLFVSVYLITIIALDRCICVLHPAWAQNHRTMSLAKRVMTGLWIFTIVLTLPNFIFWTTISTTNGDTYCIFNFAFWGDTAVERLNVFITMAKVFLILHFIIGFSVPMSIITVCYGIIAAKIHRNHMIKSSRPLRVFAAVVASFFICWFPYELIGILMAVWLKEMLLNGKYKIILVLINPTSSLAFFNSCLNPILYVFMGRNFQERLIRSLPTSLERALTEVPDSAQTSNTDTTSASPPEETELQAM
How it was run: as §1

mouse neutrophils = assay: Ca2+ mobilization assay in mouse neutrophils; conditions: % of the response induced by 10 nM WKYMVm
How it was run: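 Bone marrow was flushed from BALB/c mouse tibias and femurs and separated on a Percoll gradient (45/50/55/62/81%, 1600g, 30 min, 10 °C). Red cells were removed over Histopaque 1119. Neutrophils were loaded with Fluo-4 AM (1.25 μg/mL final) for 30 min at 37 °C, seeded in HBSS+ at 2 × 10^5 cells/well, and read at 485/538 nm every 5 s for 240 s at room temperature. Responses were normalized to 10 nM WKYMVm. EC50 came from nonlinear regression of 5-6-point curves, three experiments.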

mouse Fpr2 = biological target: T4, mouse Fpr2 (Mus musculus, UniProt O88536); assay: Ca2+ mobilization assay in mFpr2-RBL cells
T4 sequence (O88536 1-351): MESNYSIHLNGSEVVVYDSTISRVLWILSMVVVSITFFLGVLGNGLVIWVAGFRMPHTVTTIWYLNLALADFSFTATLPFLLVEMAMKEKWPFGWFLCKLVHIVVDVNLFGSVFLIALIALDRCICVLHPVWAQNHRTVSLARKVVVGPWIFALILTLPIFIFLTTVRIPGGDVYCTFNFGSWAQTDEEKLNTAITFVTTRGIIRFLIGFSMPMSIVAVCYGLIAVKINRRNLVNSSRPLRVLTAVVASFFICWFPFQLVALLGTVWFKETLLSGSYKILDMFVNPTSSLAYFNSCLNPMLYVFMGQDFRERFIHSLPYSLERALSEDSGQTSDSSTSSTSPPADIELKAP
How it was run: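 RBL-2H3 cells stably expressing mouse Fpr2 were grown in DMEM with 20% FBS, 10 mM HEPES and G418 (250 μg/ml). Fluo-4 AM (1.25 μg/mL final) was loaded for 30 min at 37 °C in the dark. Cells were seeded in HBSS+ at 2 × 10^5 cells/well, and fluorescence (485/538 nm) was read every 5 s for 240 s at room temperature. Peak rise was normalized to 10 nM WKYMVm (100%). EC50 came from nonlinear regression of 5-6-point curves over three independent experiments.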

EC50 (FPR2)	Emax (FPR2)	EC50 (human neutrophils)	EC50 (FPR1)	Emax (FPR1)	EC50 (FPR3)	Emax (FPR3)	EC50 (mouse Fpr2)	Ca2+ flux mFpr2-RBL efficacy (mouse Fpr2; % of the response induced by 10 nM WKYMVm)	Structure (SMILES)	Ca2+ flux mouse neutrophils efficacy (mouse neutrophils)
14700 ± 3700 nM	65%	36.1 ± 3.9 µM	34.9 ± 4.2 µM	80%	–	–	–	–	Nc1ccc(-c2csc(=O)n2CC(=O)Nc2ccc(Br)cc2)cc1 [compound 10, 2-[4-(4-Aminophenyl)-2-oxothiazol-3-yl]-N-(4-bromophenyl)acetamide]	–
–	90%	3.2 ± 1.2 µM	–	115%	3.4 ± 0.76 µM	65%	–	–	CCCc1c(C)nn(CC(=O)Nc2ccc(Br)cc2)c(=O)c1Cc1cccc(OC)c1 [4d, N-(4-Bromophenyl)-2-[5-(3-methoxybenzyl)-3-methyl-6-oxo-4-propylpyridazin-1(6H)-yl]acetamide]	–
150 ± 52 nM	115%	0.2 ± 0.056 µM	–	–	0.97 ± 0.23 µM	95%	–	–	Cc1nn(CC(=O)Nc2ccc(Br)cc2)c(=O)cc1-c1ccccc1 [7b, N-(4-Bromophenyl)-2-[3-methyl-6-oxo-4-phenylpyridazin-1(6H)-yl]acetamide]	75%
–	120%	1.3 ± 0.3 µM	–	90%	5.1 ± 1.7 µM	100%	–	–	COc1cccc(-c2csc(=O)n2CC(=O)Nc2ccc(Br)cc2)c1 [9d, N-(4-Bromophenyl)-2-[4-(3-methoxyphenyl)-2-oxothiazol-3-yl]-acetamide]	–
4100 ± 1100 nM	80%	10.7 ± 2.3 µM	12.4 ± 2.6 µM	70%	27.8 ± 3.2 µM	85%	–	–	Cc1csc(=O)n1CC(=O)Nc1ccc(Br)cc1 [9b, N-(4-Bromophenyl)-2-(4-methyl-2-oxo-thiazol-3-yl)acetamide]	–
–	–	1.5 ± 0.4 µM	–	60%	–	–	–	–	O=C(Cn1c(-c2ccc([N+](=O)[O-])cc2)csc1=O)Nc1ccc(Br)cc1 [9h, N-(4-Bromophenyl)-2-[4-(4-nitrophenyl)-2-oxothiazol-3-yl]acetamide]	–
510 ± 190 nM	90%	2 ± 0.29 µM	5.7 ± 2.1 µM	110%	–	–	–	–	Cc1cc(=O)n(CC(=O)Nc2ccc(Br)cc2)nc1C [7a, N-(4-Bromophenyl)-2-[3,4-dimethyl-6-oxopyridazin-1(6H)-yl]acetamide]	70%
–	–	5.4 ± 0.26 µM	–	160%	–	–	28.8 ± 5.2 µM	180%	COc1cccc(Cc2c(-c3ccccc3)c(C)nn(CC(=O)Nc3ccc(Br)cc3)c2=O)c1 [4f, N-(4-Bromophenyl)-2-[5-(3-methoxybenzyl)-3-methyl-6-oxo-4-phenylpyridazin-1(6H)-yl]acetamide]	95%
2100 ± 600 nM	95%	6 ± 1.5 µM	1.8 ± 0.6 µM	100%	19.7 ± 2.4 µM	135%	–	–	O=C(Cn1c(-c2ccccc2)csc1=O)Nc1ccc(Br)cc1 [9c, N-(4-Bromophenyl)-2-(2-oxo-4-phenyl-thiazol-3-yl)acetamide]	–
5800 ± 1400 nM	60%	12.2 ± 2.5 µM	8.9 ± 1.9 µM	75%	–	–	–	–	CC(=O)c1sc(=O)n(CC(=O)Nc2ccc(Br)cc2)c1C [9a, 2-(5-Acetyl-4-methyl-2-oxo-thiazol-3-yl)-N-(4-bromophenyl)acetamide]	–
–	90%	2.7 ± 0.7 µM	–	–	–	–	–	–	CCCCc1c(C)nn(CC(=O)Nc2ccc(Br)cc2)c(=O)c1Cc1cccc(OC)c1 [4e, N-(4-Bromophenyl)-2-[4-butyl-5-(3-methoxybenzyl)-3-methyl-6-oxopyridazin-1(6H)-yl]acetamide]	–
–	100%	1.2 ± 0.3 µM	–	120%	4.1 ± 1.7 µM	100%	–	–	CCc1c(C)nn(CC(=O)Nc2ccc(Br)cc2)c(=O)c1Cc1cccc(OC)c1 [4c, N-(4-Bromophenyl)-2-[4-ethyl-5-(3-methoxybenzyl)-3-methyl-6-oxopyridazin-1(6H)-yl]acetamide]	–
1800 ± 160 nM	100%	7.4 ± 2.3 µM	2.6 ± 0.6 µM	110%	36.1 ± 3.3 µM	85%	–	–	COc1ccc(-c2csc(=O)n2CC(=O)Nc2ccc(Br)cc2)cc1 [9e, N-(4-Bromophenyl)-2-[4-(4-methoxyphenyl)-2-oxothiazol-3-yl]acetamide]	–
3000 ± 700 nM	110%	11.1 ± 2.8 µM	6 ± 1.7 µM	75%	32.2 ± 3.6 µM	75%	–	–	O=C(Cn1c(-c2cccc(Cl)c2)csc1=O)Nc1ccc(Br)cc1 [9f, N-(4-Bromophenyl)-2-[4-(3-chlorophenyl)-2-oxothiazol-3-yl]acetamide]	–
–	75%	12.2 ± 3.1 µM	–	75%	–	–	–	–	O=C(Cn1c(-c2ccc(Cl)cc2)csc1=O)Nc1ccc(Br)cc1 [9g, N-(4-Bromophenyl)-2-[4-(4-chlorophenyl)-2-oxothiazol-3-yl]acetamide]	–
